{"source": "ChEMBL document CHEMBL1131201", "about": "“N-(benzyloxycarbonyl)glycine esters and amides as new anticonvulsants” (J Med Chem, 1998)", "key": {"Mus musculus [1]": {"system": "Mus musculus", "experiment": "Clonic seizures was evaluated after 0.5 hr in pentylenetetrazole test in mice at a dose of 85 mg/kg", "type": "functional"}, "Mus musculus [2]": {"system": "Mus musculus", "experiment": "Tonic seizures was evaluated after 0.5 hr in 3-mercaptopropionic acid test in mice at a dose of 119 mg/kg", "type": "functional", "method_in_brief": "(§1)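 Male NMRI mice (18-25 g) received test agent ip at 119 mg/kg, dissolved in DMSO, 2 mL/kg. 40 mg/kg 3-mercaptopropionic acid in saline was injected ip 30 min or 3 h later. Percentage of animals with tonic seizures was recorded.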"}, "[3]": {"experiment": "Lethality was evaluated after 0.5 hr in pentylenetetrazole test in mice at a dose of 120 mg/kg", "type": "ADME, organism-based", "set-up": "dose 120 mg/kg", "settings": "mouse, in vivo", "method_in_brief": "(§2)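 Male NMRI mice (18-25 g) got compound ip at 119 mg/kg in DMSO (2 mL/kg). At 30 min or 3 h after dosing, pentylenetetrazole in saline was given sc at 85 or 120 mg/kg. Mice were caged singly and watched for 30 min, noting clonic and tonic seizures and deaths. Lethality is given as a percentage.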"}, "Mus musculus [4]": {"system": "Mus musculus", "experiment": "Clonic seizures was evaluated after 0.5 hr in 3-mercaptopropionic acid test in mice at a dose of 119 mg/kg", "type": "functional", "method_in_brief": "(§3)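 Male NMRI mice (18-25 g). Test compound dissolved in DMSO, given ip at 2 mL/kg. Convulsant given 30 min or 3 h later: pentylenetetrazole (85 or 120 mg/kg) sc in saline, or 3-mercaptopropionic acid 40 mg/kg ip in saline. Mice caged singly and watched 30 min. Clonic and tonic seizures and deaths counted, expressed as % of animals.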"}, "[5]": {"experiment": "Lethality was evaluated after 0.5 hr in pentylenetetrazole test in mice at a dose of 85 mg/kg", "type": "ADME, organism-based", "set-up": "dose 85 mg/kg", "settings": "mouse, in vivo", "method_in_brief": "as §2"}, "[6]": {"experiment": "Lethality was evaluated after 3h in pentylenetetrazole test in mice at a dose of 85 mg/kg", "type": "ADME, organism-based", "set-up": "dose 85 mg/kg", "settings": "mouse, in vivo", "method_in_brief": "as §2"}, "Mus musculus [7]": {"system": "Mus musculus", "experiment": "Tonic seizures was evaluated after 0.5 hr in pentylenetetrazole test at a dose of 85 mg/kg", "type": "functional", "method_in_brief": "(§4)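 Male NMRI mice (18-25 g) were dosed ip at 119 mg/kg in DMSO (2 mL/kg). At 30 min or 3 h, pentylenetetrazole in saline was given sc at 85 or 120 mg/kg (the convulsant dose named in each line). Mice were observed individually for 30 min, with clonic and tonic seizures and deaths noted as percent of animals.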"}, "[8]": {"experiment": "Lethality was evaluated after 3h in 3-mercaptopropionic acid test in mice at a dose of 119 mg/kg", "type": "ADME, organism-based", "set-up": "dose 119 mg/kg", "settings": "mouse, in vivo", "method_in_brief": "(§5)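 Male NMRI mice (18-25 g, bred in-house) got test compound ip at 119 mg/kg, dissolved in DMSO and given at 2 mL/kg. At 30 min or 3 h after dosing, 3-mercaptopropionic acid in saline was injected ip at 40 mg/kg. Deaths were recorded and reported as percent lethality.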"}, "Mus musculus [9]": {"system": "Mus musculus", "experiment": "Tonic seizures was evaluated after 3h in pentylenetetrazole test at a dose of 85 mg/kg", "type": "functional", "method_in_brief": "as §4"}, "Mus musculus [10]": {"system": "Mus musculus", "experiment": "Tonic seizures was evaluated after 0.5 hr in strychnine test in mice at a dose of 119 mg/kg", "type": "functional", "method_in_brief": "(§6)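 Male NMRI mice (18-25 g) were dosed ip at 119 mg/kg in DMSO (2 mL/kg). At 30 min or 3 h, strychnine chlorhydrate in saline was given sc (1.2 mg/mL, 1 mL/kg). Mice were observed individually for 30 min, with tonic seizures and lethality recorded as percent of animals.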"}, "Mus musculus [11]": {"system": "Mus musculus", "experiment": "Tonic seizures was evaluated after 3h in strychnine test in mice at a dose of 119 mg/kg", "type": "functional", "method_in_brief": "as §6"}, "[12]": {"experiment": "Lethality was evaluated after 0.5 hr in 3-mercaptopropionic acid test in mice at a dose of 119 mg/kg", "type": "ADME, organism-based", "set-up": "dose 119 mg/kg", "settings": "mouse, in vivo", "method_in_brief": "as §5"}, "[13]": {"experiment": "Lethality was evaluated after 0.5 hr in strychnine test in mice at a dose of 119 mg/kg", "type": "ADME, organism-based", "set-up": "dose 119 mg/kg", "settings": "mouse, in vivo", "method_in_brief": "(§7)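 Male NMRI mice (18-25 g) got compound ip at 119 mg/kg in DMSO (2 mL/kg). At 30 min or 3 h after dosing, strychnine chlorhydrate in saline (1.2 mg/mL) was injected sc at 1 mL/kg. Mice were caged singly and observed for 30 min, recording seizure onset, tonic seizures and lethality (%).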"}, "[14]": {"experiment": "Lethality was evaluated after 3h in strychnine test in mice at a dose of 119 mg/kg", "type": "ADME, organism-based", "set-up": "dose 119 mg/kg", "settings": "mouse, in vivo", "method_in_brief": "as §7"}, "Mus musculus [15]": {"system": "Mus musculus", "experiment": "Compound was tested for anticonvulsant activity in maximal electroshock seizure(MES) test after 30 min upon intraperitoneal administration to mice", "type": "functional", "settings": "ip, 0.5 h", "method_in_brief": "(§8)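 Male OF1 mice (15-25 g), free access to water only during testing. Compound given ip and maximal electroshock applied at 30 min or 3 h. Typically 8-10 mice per compound, dose and time point. Screening at initial 0.4 mmol/kg, scored as protected/tested.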"}, "Mus musculus [16]": {"system": "Mus musculus", "experiment": "Clonic seizures was evaluated after 3h in pentylenetetrazole test in mice at a dose of 85 mg/kg", "type": "functional"}, "Mus musculus [17]": {"system": "Mus musculus", "experiment": "Tonic seizures was evaluated after 3h in 3-mercaptopropionic acid test in mice at a dose of 119 mg/kg", "type": "functional", "method_in_brief": "as §1"}, "Mus musculus [18]": {"system": "Mus musculus", "experiment": "Clonic seizures was evaluated after 3h in 3-mercaptopropionic acid test in mice at a dose of 119 mg/kg", "type": "functional", "method_in_brief": "as §3"}, "Mus musculus [19]": {"system": "Mus musculus", "experiment": "Clonic seizures was evaluated after 0.5 hr in pentylenetetrazole test in mice at a dose of 120 mg/kg", "type": "functional", "method_in_brief": "as §3"}, "Mus musculus [20]": {"system": "Mus musculus", "experiment": "Compound was tested for anticonvulsant activity in maximal electroshock seizure(MES) test after 3 hours upon intraperitoneal administration to mice", "type": "functional", "settings": "ip", "method_in_brief": "as §8"}, "Mus musculus [21]": {"system": "Mus musculus", "experiment": "Tonic seizures was evaluated after 0.5 hr in pentylenetetrazole test at a dose of 120 mg/kg", "type": "functional", "method_in_brief": "as §4"}, "[22]": {"experiment": "Lipophilicity value was evaluated", "type": "physicochemical", "settings": "RP-HPLC", "method_in_brief": "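Lipophilicity by RP-HPLC on a C18 column at 1.0 mL/min. Mobile phases were 10-50% […] with 50-90% 0.01 M phosphate buffer pH 7.4. Triplicate runs per eluent. log k_o extrapolated from at least four eluent compositions. ClogP also calculated.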"}}}
{"smiles": "O=C(CNC(=O)OCc1ccccc1)NCc1ccccc1", "values": [{"measurement": "Clonic seizures", "setting": "Mus musculus [1]", "value": 67, "unit": "%"}, {"measurement": "Tonic seizures", "setting": "Mus musculus [2]", "value": 17, "unit": "%"}, {"measurement": "Lethality", "setting": "[3]", "value": 50, "unit": "%"}, {"measurement": "Clonic seizures", "setting": "Mus musculus [4]", "value": 83, "unit": "%"}, {"measurement": "Lethality", "setting": "[5]", "value": 22, "unit": "%"}, {"measurement": "Lethality", "setting": "[6]", "value": 60, "unit": "%"}, {"measurement": "Tonic seizures", "setting": "Mus musculus [7]", "value": 0, "unit": "%"}, {"measurement": "Lethality", "setting": "[8]", "value": 30, "unit": "%"}, {"measurement": "Tonic seizures", "setting": "Mus musculus [9]", "value": 70, "unit": "%"}, {"measurement": "Tonic seizures", "setting": "Mus musculus [10]", "value": 33, "unit": "%"}, {"measurement": "Tonic seizures", "setting": "Mus musculus [11]", "value": 80, "unit": "%"}, {"measurement": "Lethality", "setting": "[12]", "value": 0, "unit": "%"}, {"measurement": "Lethality", "setting": "[13]", "value": 17, "unit": "%"}, {"measurement": "Lethality", "setting": "[14]", "value": 80, "unit": "%"}, {"measurement": "ED50", "setting": "Mus musculus [15]", "value": 4.8, "unit": "mg/kg"}, {"measurement": "Clonic seizures", "setting": "Mus musculus [16]", "value": 80, "unit": "%"}, {"measurement": "Tonic seizures", "setting": "Mus musculus [17]", "value": 0, "unit": "%"}, {"measurement": "Clonic seizures", "setting": "Mus musculus [18]", "value": 100, "unit": "%"}, {"measurement": "Clonic seizures", "setting": "Mus musculus [19]", "value": 83, "unit": "%"}, {"measurement": "ED50", "setting": "Mus musculus [20]", "value": 11.6, "unit": "mg/kg"}, {"measurement": "Tonic seizures", "setting": "Mus musculus [21]", "value": 0, "unit": "%"}, {"measurement": "Log Ko", "setting": "[22]", "value": 3.5}]}
